The record followed here is ChEMBL document CHEMBL4251758, “Small Molecule Inhibition of MicroRNA miR-21 Rescues Chemosensitivity of Renal-Cell Carcinoma to Topotecan” (J Med Chem, 2018).

As usually defined, the IC50 is the concentration that gives 50% inhibition.

Data set [1] deals with microRNA 21. As to the kind of experiment: Inhibition of miR-21 RNA in human HeLa cells harboring miR-21 binding sequence in 3'-UTR of firefly luciferase gene assessed as increase in luciferase expression incubated for 48 hrs by Bright-Glo luciferase reporter gene assay relative to control. The class given is cell-based. In outline:
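HeLa-miR21-Luc stable line (miR-21 site in the firefly luciferase 3′-UTR), 1000 cells per well. Compound or DMSO (0.1% final) added after overnight attachment, in triplicate, for 48 h. Bright-Glo luminescence was normalized to XTT viability (450 nm) and expressed as fold change relative to DMSO. At least three independent experiments.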
In general terms: A reporter such as luciferase makes a cellular process visible.

Data set [2] concerns the target Luciferin 4-monooxygenase (Photinus pyralis) (UniProt P08659). Description: Inhibition of firefly luciferase activity up to 50 uM.
For another data set, the system named is HeLa. Description: Inhibition of miR-182 RNA (unknown origin) transfected in human HeLa cells at 10 uM after 48 hrs by Bright-Glo luciferase reporter gene assay. The class given is cell-based.
Data set [3] concerns A498. As to the kind of experiment: Decrease in mature miR-21 expression levels in human A498 cells at 10 uM after 48 hrs by qRT-PCR analysis. The class given is functional, cell-based.
For the next data set, the system named is SK-OV-3. Description: Decrease in mature miR-21 expression levels in human SKOV3 cells at 10 uM after 48 hrs by qRT-PCR analysis. It is filed as functional, cell-based. (In general: Quantitative PCR measures a nucleic acid by following its amplification.)
The next data set deals with A 172. Description: Cytotoxicity against human A172 cells after 72 hrs by XTT assay. The following applies: A 172, 72 h. The class given is functional, cell-based. The essentials: (§1)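 Cells seeded at 500 per well, incubated overnight, then exposed to increasing compound concentrations (0.1% DMSO final, DMSO control) in triplicate for 72 h. Activated XTT added; absorbance read at 450 nm with 630 nm background at start and after 4 h at 37 °C, 5% CO2. Change normalized to DMSO as % viability; IC50 from variable-slope sigmoidal fit; three independent measurements.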
In general terms: Tetrazolium assays rely on reduction of a dye to a coloured formazan, in cell work by metabolically active cells.

In a further data set the test system is U-87 MG. Description: Cytotoxicity against human U87 cells after 72 hrs by XTT assay. It is filed as functional, cell-based, U-87MG ATCC. In outline:
as §1

The test system of data set [4] is A498. Description: Cytotoxicity against human A498 cells after 72 hrs by XTT assay. It is filed as functional, cell-based. The following applies: A498, 72 h. The essentials: as §1
Another data set relates to NIH3T3. Description: Cytotoxicity against mouse NIH/3T3 cells up to 100 uM after 72 hrs by XTT assay. It is filed as cell-based. The following applies: nih3t3, 72 h. The essentials:
as §1

For data set [5], the system named is microRNA 21. Description: Inhibition of miR-21 RNA in human A498 cells assessed as potentiation of topotecan-induced cytotoxicity after 72 hrs by XTT assay. The class given is cell-based. The essentials:
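The chemotherapeutic agent (topotecan) was titrated while the miR-21 inhibitor was held at a fixed concentration, 0.1% DMSO final, in triplicate. Cells were seeded at 500 per well and treated after overnight attachment. After 72 h, XTT was read at 450 nm (630 nm background) at start and after 4 h. Signal normalized to DMSO; IC50 from variable-slope sigmoidal fit.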

For data set [6], the target named is microRNA 21. As to the kind of experiment: Inhibition of miR-21 RNA in human A498 cells assessed as potentiation of topotecan-induced inhibition of colony formation by measuring topotecan IC50 at 10 uM after 2 weeks by crystal violet staining-based microscopic analysis (reference value: 2 uM). It is filed as cell-based. The essentials: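 A498 cells, 10,000 per well, seeded in 0.45% low-melt agarose in DMEM over a 0.7% agarose base layer, containing increasing compound concentrations or DMSO (0.1% final), in triplicate. For combinations, the inhibitor was held at 10 μM. After 2 weeks, colonies were stained with 0.1% crystal violet and imaged by z-stack microscopy. Colony counts were normalized to DMSO; IC50 from sigmoidal fit.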

Data set [7] has as its system microRNA 21. As to the kind of experiment: Inhibition of miR-21 RNA in human A498 cells assessed as increase in PDCD4 expression at 10 uM after 48 hrs by Western blot analysis relative to control. It is filed as cell-based. In outline: (§2)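 A498 cells, 250,000 per well, treated with 10 μM compound or DMSO (0.1%) for 48 h and lysed in RIPA buffer. Lysates were run on 10% SDS-PAGE, transferred to PVDF, and probed with rabbit anti-PTEN, anti-PDCD4 and anti-GAPDH, then HRP secondary. Chemiluminescence densitometry was normalized to GAPDH, then to DMSO.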

Data set [8] concerns microRNA 21. As to the kind of experiment: Inhibition of miR-21 RNA in human A498 cells assessed as increase in PTEN expression at 10 uM after 48 hrs by Western blot analysis relative to control. It is filed as cell-based. The essentials:
as §2

The source made the active and inactive calls. No cut-off for these calls is given here. Some results are limits rather than exact numbers.

Luciferin 4-monooxygenase (Photinus pyralis), sequence (P08659 whole entry): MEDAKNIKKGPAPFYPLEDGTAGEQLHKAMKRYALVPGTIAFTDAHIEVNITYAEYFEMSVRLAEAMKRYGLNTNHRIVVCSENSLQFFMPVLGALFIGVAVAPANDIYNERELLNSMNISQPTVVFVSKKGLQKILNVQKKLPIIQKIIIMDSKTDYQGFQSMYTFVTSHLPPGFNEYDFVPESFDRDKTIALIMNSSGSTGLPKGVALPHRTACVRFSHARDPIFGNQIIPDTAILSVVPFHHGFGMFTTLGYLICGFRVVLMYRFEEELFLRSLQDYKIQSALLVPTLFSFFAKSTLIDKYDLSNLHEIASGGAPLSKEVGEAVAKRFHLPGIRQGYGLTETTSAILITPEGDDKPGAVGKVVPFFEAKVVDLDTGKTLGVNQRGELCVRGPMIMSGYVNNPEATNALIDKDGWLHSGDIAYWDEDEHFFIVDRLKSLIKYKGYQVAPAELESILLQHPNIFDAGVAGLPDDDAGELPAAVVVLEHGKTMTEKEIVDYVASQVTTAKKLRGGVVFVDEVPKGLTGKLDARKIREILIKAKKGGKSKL

Consider `C#CCOc1ccc(-c2noc(-c3nnn(-c4cccc(/C(C)=N/O)c4)c3N)n2)cc1`, for which the fold change (FC) in the data set on microRNA 21 [1] amounted to 12.2; with microRNA 21 [7], 9.5; with microRNA 21 [8] it was 1.5. Also, the inhibition entry (in data set [2]; with HeLa) was “inactive” each time. Also, the result with A498 [3] and with SK-OV-3 was inactive. Also, the IC50 with A 172 was 4.6 µM; in the data set with U-87 MG, 3.3 µM; in the data set on A498 [4], greater than 100 µM; at microRNA 21 [6] it was 0.074 µM. For the same compound, in the data set with NIH3T3, the Activity result is given as “Non-Toxic”. In the data set on microRNA 21 [5], the inhibition result was “Dose-dependent effect”.
